{
  "source": "ChEMBL document CHEMBL1240362",
  "about": "“Intrapulmonary pharmacokinetics of S-013420, a novel bicyclolide antibacterial, in healthy Japanese subjects” (Antimicrob Agents Chemother, 2010)",
  "key": {"Homo sapiens [1]": {"system": "Homo sapiens", "experiment": "Toxicity in healthy human assessed as neutrophil count in bronchoalveolar fluid at […], po administered as single dose after 2 hrs", "type": "organism-based, Lung", "design": "route oral", "details": "in vivo", "procedure,_shortened": "(§1)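 Healthy Japanese male never-smokers, aged 20 to 45 years with normal BMI, got one open-label oral 400 mg suspension dose. Four subjects per time group had one fiber-optic bronchoscopic BAL at the assigned post-dose time. The first aliquot was discarded and the last three were pooled. BAL fluid was held on ice and spun at 400 × g for 5 min at 4°C. Pellet cells were counted by hemocytometer, with a differential count on a stained cytocentrifuge preparation.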"}, "Homo sapiens [2]": {"system": "Homo sapiens", "experiment": "Toxicity in healthy human assessed as neutrophil count in bronchoalveolar fluid at […], po administered as single dose after 8 hrs", "type": "organism-based, Lung", "design": "route oral", "details": "in vivo", "procedure,_shortened": "as §1"}, "Homo sapiens [3]": {"system": "Homo sapiens", "experiment": "Toxicity in healthy human assessed as lymphocytes count in bronchoalveolar fluid at […], po administered as single dose after 2 hrs", "type": "organism-based, Lung", "design": "route oral", "details": "in vivo", "procedure,_shortened": "as §1"}, "Homo sapiens [4]": {"system": "Homo sapiens", "experiment": "Toxicity in healthy human assessed as lymphocytes count in bronchoalveolar fluid at […], po administered as single dose after 6 hrs", "type": "organism-based, Lung", "design": "route oral", "details": "in vivo", "procedure,_shortened": "as §1"}, "Homo sapiens [5]": {"system": "Homo sapiens", "experiment": "Toxicity in healthy human assessed as other cellular fractions in bronchoalveolar fluid at […], po administered as single dose after 10 hrs", "type": "organism-based, Lung", "design": "route oral", "details": "in vivo", "procedure,_shortened": "as §1"}, "Homo sapiens [6]": {"system": "Homo sapiens", "experiment": "Toxicity in healthy human assessed as other cellular fractions in bronchoalveolar fluid at […], po administered as single dose after 12 hrs", "type": "organism-based, Lung", "design": "route oral", "details": "in vivo", "procedure,_shortened": "as §1"}, "Homo sapiens [7]": {"system": "Homo sapiens", "experiment": "Toxicity in healthy human assessed as other cellular fractions in bronchoalveolar fluid at […], po administered as single dose after 24 hrs", "type": "organism-based, Lung", "design": "route oral", "details": "in vivo", "procedure,_shortened": "as §1"}, "[8]": {"experiment": "Drug level in epithelial lining fluid of healthy human at […] administered as single dose after 2 hrs", "type": "ADME, organism-based", "design": "route oral", "details": "po, read-out: Drug uptake", "procedure,_shortened": "(§2)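 Four healthy male volunteers per BAL time (2-24 h) after one oral 400 mg suspension dose. Single bronchoscopic lavage; first aliquot discarded, next three pooled. Supernatant separated at 400 × g, 5 min, 4°C, and drug assayed by LC/MS/MS. ELF level = CBAL × urea plasma/urea BAL, with urea corrected for blood contamination via RBC ratio. PK parameters are model-independent, based on the mean concentration at each time.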"}, "[9]": {"experiment": "Drug level in epithelial lining fluid of healthy human at […], po administered as single dose after 4 hrs", "type": "ADME, organism-based", "design": "route oral", "details": "read-out: Drug uptake", "procedure,_shortened": "as §2"}, "[10]": {"experiment": "Drug level in epithelial lining fluid of healthy human at […], po administered as single dose after 8 hrs", "type": "ADME, organism-based", "design": "route oral", "details": "read-out: Drug uptake", "procedure,_shortened": "as §2"}, "[11]": {"experiment": "Drug level in epithelial lining fluid of healthy human at […], po administered as single dose after 10 hrs", "type": "ADME, organism-based", "design": "route oral", "details": "read-out: Drug uptake", "procedure,_shortened": "as §2"}, "[12]": {"experiment": "Drug level in alveolar macrophages of healthy human at […], po administered as single dose after 2 hrs", "type": "ADME, organism-based, Macrophage", "design": "route oral", "details": "read-out: Drug uptake", "procedure,_shortened": "(§3)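 One oral 400 mg suspension dose; four volunteers lavaged at each time (2-24 h). Cell pellet from the pooled 2nd-4th aspirates was counted (hemocytometer, stained cytospin differential). Drug in cell suspension measured by HPLC, divided by AM volume assuming 2.42 μl/10^6 cells. Cmax and Tmax are model-independent, based on mean concentrations at each time.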"}, "[13]": {"experiment": "Drug level in alveolar macrophages of healthy human at […], po administered as single dose after 4 hrs", "type": "ADME, organism-based, Macrophage", "design": "route oral", "details": "read-out: Drug uptake", "procedure,_shortened": "as §3"}, "[14]": {"experiment": "Drug level in alveolar macrophages of healthy human at […], po administered as single dose after 8 hrs", "type": "ADME, organism-based, Macrophage", "design": "route oral", "details": "read-out: Drug uptake", "procedure,_shortened": "as §3"}, "[15]": {"experiment": "Drug level in alveolar macrophages of healthy human at […], po administered as single dose after 10 hrs", "type": "ADME, organism-based, Macrophage", "design": "route oral", "details": "read-out: Drug uptake", "procedure,_shortened": "as §3"}, "[16]": {"experiment": "Ratio of drug level in epithelial lining fluid to plasma in healthy human at […], po administered as single dose after 4 hrs", "type": "ADME, organism-based", "design": "route oral", "procedure,_shortened": "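For each subject, ELF or AM drug level after the single oral 400 mg dose is divided by the plasma level sampled at the BAL time (2-24 h). Ratios are summarized per four-subject group.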"}, "Staphylococcus aureus [17]": {"system": "Staphylococcus aureus", "experiment": "Antimicrobial activity against erythromycin-susceptible Staphylococcus aureus", "type": "functional"}, "Staphylococcus aureus [18]": {"system": "Staphylococcus aureus", "experiment": "Antimicrobial activity against methicillin susceptible Staphylococcus aureus", "type": "functional"}, "[19]": {"experiment": "Ratio of AUC (0 to 24 hrs) in plasma of healthy human to MIC90 for erythromycin-susceptible Staphylococcus aureus", "type": "functional"}, "[20]": {"experiment": "Ratio of AUC (0 to 24 hrs) in plasma of healthy human to MIC90 for Moraxella catarrhalis", "type": "functional"}, "[21]": {"experiment": "Ratio of AUC (0 to 24 hrs) in […] healthy epithelial lining fluid to MIC90 for Streptococcus pneumoniae", "type": "functional"}, "[22]": {"experiment": "Ratio of AUC (0 to 24 hrs) in […] healthy epithelial lining fluid to MIC90 for Haemophilus influenzae", "type": "functional"}, "[23]": {"experiment": "Tmax in alveolar macrophages of healthy human at 400 mg, po administered as single dose"}, "[24]": {"experiment": "Terminal-phase half-life in plasma of healthy human at 400 mg, po administered as single dose", "details": "read-out: beta t1/2 (converted)"}, "[25]": {"experiment": "Ratio of drug level in alveolar macrophages to plasma in healthy human at 400 mg, po administered as single dose after 2 hrs"}, "[26]": {"experiment": "Ratio of drug level in alveolar macrophages to plasma in healthy human at 400 mg, po administered as single dose after 4 hrs"}, "[27]": {"experiment": "Ratio of drug level in alveolar macrophages to plasma in healthy human at 400 mg, po administered as single dose after 6 hrs"}, "[28]": {"experiment": "Ratio of drug level in alveolar macrophages to plasma in healthy human at 400 mg, po administered as single dose after 10 hrs"}, "[29]": {"experiment": "Ratio of drug level in alveolar macrophages to plasma in healthy human at 400 mg, po administered as single dose after 12 hrs"}, "Homo sapiens [30]": {"system": "Homo sapiens", "experiment": "Toxicity in healthy human assessed as eosinophil count in bronchoalveolar fluid at 400 mg, po administered as single dose after 4 hrs", "details": "in vivo"}, "Homo sapiens [31]": {"system": "Homo sapiens", "experiment": "Toxicity in healthy human assessed as eosinophil count in bronchoalveolar fluid at 400 mg, po administered as single dose after 6 hrs", "details": "in vivo"}, "Homo sapiens [32]": {"system": "Homo sapiens", "experiment": "Toxicity in healthy human assessed as other cellular fractions in bronchoalveolar fluid at 400 mg, po administered as single dose after 2 hrs", "details": "in vivo"}, "Homo sapiens [33]": {"system": "Homo sapiens", "experiment": "Toxicity in healthy human assessed as alveolar macrophage count in bronchoalveolar fluid at 400 mg, po administered as single dose after 4 hrs", "details": "in vivo"}, "Homo sapiens [34]": {"system": "Homo sapiens", "experiment": "Toxicity in healthy human assessed as alveolar macrophage count in bronchoalveolar fluid at 400 mg, po administered as single dose after 6 hrs", "details": "in vivo"}, "Homo sapiens [35]": {"system": "Homo sapiens", "experiment": "Toxicity in healthy human assessed as alveolar macrophage count in bronchoalveolar fluid at 400 mg, po administered as single dose after 12 hrs", "details": "in vivo"}, "Homo sapiens [36]": {"system": "Homo sapiens", "experiment": "Toxicity in healthy human assessed as alveolar macrophage count in bronchoalveolar fluid at 400 mg, po administered as single dose after 24 hrs", "details": "in vivo"}},
  "data": [
    {"smiles": "CC[C@H]1OC(=O)[C@H](C)C(=O)[C@H](C)[C@@H](O[C@@H]2O[C@H](C)C[C@H](N(C)C)[C@H]2O)[C@@]2(C)C[C@@H](C)/C(=N\\C(C)=O)[C@H](C)[C@@H](OC/C(=N\\OCc3ccc(-n4cccn4)nc3)CO2)[C@]1(C)O", "note": "[MODITHROMYCIN]", "values": [
      {"measurement": "Activity", "setting": "Homo sapiens [1]", "value": 0, "unit": "%"},
      {"measurement": "Activity", "setting": "Homo sapiens [2]", "value": 0.1, "unit": "%"},
      {"measurement": "Activity", "setting": "Homo sapiens [3]", "value": 15.3, "unit": "%"},
      {"measurement": "Activity", "setting": "Homo sapiens [4]", "value": 13, "unit": "%"},
      {"measurement": "Activity", "setting": "Homo sapiens [5]", "value": 0.5, "unit": "%"},
      {"measurement": "Activity", "setting": "Homo sapiens [6]", "value": 0, "unit": "%"},
      {"measurement": "Activity", "setting": "Homo sapiens [7]", "value": 0, "unit": "%"},
      {"measurement": "concentration at 2 h", "setting": "[8]", "value": 16700, "unit": "ng/mL"},
      {"measurement": "concentration at 4 h", "setting": "[9]", "value": 13700, "unit": "ng/mL"},
      {"measurement": "concentration at 8 h", "setting": "[10]", "value": 11400, "unit": "ng/mL"},
      {"measurement": "concentration at 10 h", "setting": "[11]", "value": 10000, "unit": "ng/mL"},
      {"measurement": "concentration at 2 h", "setting": "[12]", "value": 61000, "unit": "ng/mL"},
      {"measurement": "concentration at 4 h", "setting": "[13]", "value": 116000, "unit": "ng/mL"},
      {"measurement": "concentration at 8 h", "setting": "[14]", "value": 125000, "unit": "ng/mL"},
      {"measurement": "concentration at 10 h", "setting": "[15]", "value": 108000, "unit": "ng/mL"},
      {"measurement": "Kp at 4 h", "setting": "[16]", "value": 24.8},
      {"measurement": "MIC90", "setting": "Staphylococcus aureus [17]", "value": 0.25, "unit": "µg/mL"},
      {"measurement": "MIC90", "setting": "Staphylococcus aureus [18]", "value": "≤ 0.063", "unit": "µg/mL"},
      {"measurement": "RatioAUC/MIC", "setting": "[19]", "value": 41.8},
      {"measurement": "RatioAUC/MIC", "setting": "[20]", "value": 20.9},
      {"measurement": "RatioAUC/MIC", "setting": "[21]", "value": 1699.2},
      {"measurement": "RatioAUC/MIC", "setting": "[22]", "value": 26.6},
      {"measurement": "Tmax", "setting": "[23]", "value": 12, "unit": "h"},
      {"measurement": "half-life", "setting": "[24]", "value": 17.5, "unit": "h"},
      {"measurement": "Kp at 2 h", "setting": "[25]", "value": 93},
      {"measurement": "Kp at 4 h", "setting": "[26]", "value": 201},
      {"measurement": "Kp at 6 h", "setting": "[27]", "value": 183},
      {"measurement": "Kp at 10 h", "setting": "[28]", "value": 260},
      {"measurement": "Kp at 12 h", "setting": "[29]", "value": 406},
      {"measurement": "Activity", "setting": "Homo sapiens [30]", "value": 0.1, "unit": "%"},
      {"measurement": "Activity", "setting": "Homo sapiens [31]", "value": 0, "unit": "%"},
      {"measurement": "Activity", "setting": "Homo sapiens [32]", "value": 0, "unit": "%"},
      {"measurement": "Activity", "setting": "Homo sapiens [33]", "value": 87.1, "unit": "%"},
      {"measurement": "Activity", "setting": "Homo sapiens [34]", "value": 86.9, "unit": "%"},
      {"measurement": "Activity", "setting": "Homo sapiens [35]", "value": 85.9, "unit": "%"},
      {"measurement": "Activity", "setting": "Homo sapiens [36]", "value": 89.3, "unit": "%"}
    ]}
  ]
}
